Compound activity deposited in PubChem BioAssay by several laboratories.
NS3 helicase inh: inhibitors of Hepatitis C virus NS3 helicase; NS3 helicase DNA unwinding, Cy5 molecular beacon fluorescence; inhibition, % at 10.9 µM; 0.56% of 290,000 active;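 active means inhibition above the mean of all tested compounds plus 3 SD, set per campaign, cut at about 35% in these data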;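 further: 0% = DMSO wells and 100% = thioflavine S control wells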
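Measured by: Cy5 fluorescence, 0 and 60 min reads / Assay system: NS3 helicase fragment of HCV / Control set: low DMSO, high thioflavine S at 110 µM / Times: 1 h reaction at 25 °C, ATP-initiated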
ZTA counter: ZTA (EBV) inhibition in EBNA-1 counter-screen; P03206; ZTA-DNA binding, fluorescence polarization; inhibition, % at 11 µM; 0.15% of 320,000 active; AID 2234; in the data active means inhibition above about 33%
Target sequence (P03206 whole entry, looked up): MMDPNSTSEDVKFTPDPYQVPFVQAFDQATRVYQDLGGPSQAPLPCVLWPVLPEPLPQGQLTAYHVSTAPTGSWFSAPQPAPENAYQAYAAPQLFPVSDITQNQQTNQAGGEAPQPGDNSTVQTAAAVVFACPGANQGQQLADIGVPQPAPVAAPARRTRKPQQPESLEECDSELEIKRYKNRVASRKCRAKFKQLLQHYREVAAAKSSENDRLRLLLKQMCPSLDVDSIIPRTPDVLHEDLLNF
GPR7 antagonist: human neuropeptides B/W receptor 1 antagonism | P48145 | GPR7-expressing cells, fluorescence antagonist assay | inhibition, % at 4.4 µM | 1.1% of 290,000 active; in the data active means inhibition above about 16%, passing the limit was not always enough;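 further: cells stimulated with the agonist NPW; 0% = agonist with vehicle and 100% = vehicle without agonist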
EBV gp42 block: inhibitors of Epstein-Barr virus glycoprotein 42. Q1HVG2. Fluorescence polarization binding assay, mP read-out. inhibition, % (tested at 21.74 µM). 0.42% of 220,000 active. AID 1085; in the data active means inhibition above about 50%
Target sequence (Q1HVG2 whole entry, looked up): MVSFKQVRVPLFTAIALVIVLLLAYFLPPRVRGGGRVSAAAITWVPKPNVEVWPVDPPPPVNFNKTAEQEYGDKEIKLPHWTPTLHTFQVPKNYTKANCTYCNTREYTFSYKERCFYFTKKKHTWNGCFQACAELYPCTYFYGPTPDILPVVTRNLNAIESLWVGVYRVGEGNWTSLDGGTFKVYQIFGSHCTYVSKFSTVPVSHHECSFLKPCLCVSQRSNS
EBNA-1 inhibitor: blocks EBNA-1 binding to DNA. EBNA-1 DNA binding, fluorescence polarization. inhibition, % at 14.8 µM. 0.34% of 300,000 active; in the data active means inhibition above about 28%
core dimer inh: blocks dimerization of HCV core protein; inhibition, % at 5 µM; 0.33% of 300,000 active; TR-FRET GST/Flag-core106 dimerization, 1536-well;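 active means inhibition above the mean of all tested compounds plus 3 SD, set per screening campaign, cut at about 45% in these data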
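Assay system – GST-tagged and Flag-tagged HCV core protein residues 1-106 · Quantity – core106 proteins, GST 13.5 nM and Flag 17 nM · Benchmarks – unlabelled core106 and no-GST-core106 wells · Read-out basis – percent inhibition of core106 dimerization signal · Detection – time-resolved FRET, ex 340 nm, em 617 and 671 nm · Schedule – 4 h at 22.5 °C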
EBNA-1 inh conf: EBNA-1 (EBV) inhibition, confirmation; shares compounds with EBNA-1 inhibitor; Recombinant EBNA-1 DBD, Cy5-DNA fluorescence polarization; inhibition, % at 14.8 µM; 35% of 830 active; AID 2292;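 active means mean inhibition across replicates above a set limit taken from the earlier primary screen, cut at about 28% in these data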;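 further: plate controls were EBNA-1 protein with DMSO for no effect and wells lacking EBNA-1 for full effect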
ZTA counter trip: counter-screen for EBNA-1 inhibitors: Epstein-Barr virus ZTA inhibitors, triplicate. 830 tested, under 10 active. inhibition, % at 11.1 µM. shares compounds with EBNA-1 inhibitor. Zta-ZRE DNA binding, Cy5 fluorescence polarization;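 active means mean inhibition over triplicates above a set limit taken from the primary EBNA-1 screen, cut at about 37% in these data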;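 further: purified full length Zta protein with Cy5 labeled ZRE DNA probe; 0% = Zta with DMSO and 100% = wells lacking Zta protein; inhibitors lower polarization by freeing the labeled DNA probe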
Numbers without * were called inactive; · = no result given. Only some compounds are listed: those with a hit (about 2.3% of all), similar ones and a draw of the others.

SMILES	NS3 helicase inh	ZTA counter	GPR7 antagonist	EBV gp42 block	EBNA-1 inhibitor	core dimer inh	EBNA-1 inh conf	ZTA counter trip
O=C(CSc1cn(Cc2ccccc2)c2ccccc12)Nc1nccs1	-10	2	-8	4	36*	-87	8	6
CCOc1ccc(C(=O)OCC(=O)NC2CCCC2)cc1OCC	6	-1	-13	·	-12	1	·	·
COC(=O)c1ccc(NC(=O)c2cccc(N3C(=O)C4C5C=CC(C6CC56)C4C3=O)c2)cc1 (centres undefined)	-10	-2	4	·	10	-3	·	·
CCOC(=O)CN1C(=O)NC(C)(c2ccc(OC(F)F)cc2)C1=O (centres undefined)	-1	14	5	-26	8	1	·	·
CCOC(=O)[C@@H]1[C@H]2COc3cc(OC)ccc3[C@H]2N2C(=O)N(c3cccc(Cl)c3)C(=O)[C@]12C	-19	7	11	·	32*	4	7	-8
COc1ccc(C(=O)NNC(=O)CSc2nnc(COc3ccc4ccccc4c3)n2C)cc1	5	-1	5	-7	82*	4	36*	1
CCc1cc(C(=O)N(CC(C)C)c2c(N)n(Cc3ccccc3)c(=O)[nH]c2=O)sc1C	·	-1	·	·	33*	3	22	-13
COc1ccc(Nc2nc(Cl)nc(NCc3ccco3)n2)c(OC)c1	-2	1	-12	-3	29*	-1	15	-6
COc1ccc(OC)c(S(=O)(=O)N2CCCC(C(=O)N3CCOCC3)C2)c1 (centres undefined)	5	0	5	·	-8	-1	·	·
CCCn1c(C)cc(/C=C(\C#N)C(=O)OCC(=O)Nc2cccc(OC)c2)c1C	-5	3	0	-19	67*	16	0	2
CCOc1ccc(C2C(C#N)=C(N)SC(N)=C2C#N)c(OCC)c1	8	-1	-13	-22	8	38	·	·
O=c1[nH]c(CN2CCN(S(=O)(=O)c3ccc4ccccc4c3)CC2)nc2ccccc12	1	23	-12	-14	84*	9	122*	4
COC(=O)c1cc(NC(=O)C2CCCN(S(=O)(=O)c3c(C)n[nH]c3C)C2)cc(C(=O)OC)c1 (centres undefined)	-13	-9	-10	-6	28*	-1	18	0
COc1ccc(CCNC(=O)C(=O)NCC2OCCN2S(=O)(=O)c2ccc(Br)cc2)cc1 (centres undefined)	-11	-26	-4	-9	5	4	·	·
CC(O/N=C/c1ccc(OC(F)F)cc1)C(=O)Nc1cccc(S(=O)(=O)N2CCOCC2)c1 (centres undefined)	4	9	-5	0	8	4	·	·
COc1ccccc1CN1C(=O)c2ccccc2C1C(=O)NC1CCC(C)CC1 (centres undefined)	14	-3	13	3	0	4	·	·
Cc1ccc(C)c(S(=O)(=O)N2CCCOC2CNC(=O)C(=O)NCc2ccccc2)c1 (centres undefined)	-9	2	-8	·	3	3	·	·
Cc1cccc(C(=O)OCC(=O)c2c(C)[nH]c3ccccc23)c1O	·	-12	·	·	·	·	·	·
Cc1cccc(C(=O)Nc2nnc(S(=O)(=O)N(C)Cc3ccco3)s2)c1	9	8	9	·	4	3	·	·
CCOC(=O)N1CCC(Nc2c([N+](=O)[O-])cc(C(=O)O)cc2[N+](=O)[O-])CC1	-4	12	6	·	-1	0	·	·
N#C/C(=C\c1cn(Cc2ccccc2C#N)c2ccccc12)C(=O)NCc1cccs1	8	-14	-4	-34	31*	6	2	-8
O=C(Nc1cccc(-c2cnc3ccccc3n2)c1)c1ccccc1	2	-5	-8	7	40*	9	7	-3
Cc1cc(NC(=O)c2cccnc2)ccc1Br	11	10	13	·	6	-3	·	·
O/N=C(\CN1CCCCC1)c1ccccc1	-9	-8	-3	·	-5	-1	·	·
Cc1ccc(-c2csc(NC(=O)COC(=O)c3cccc(S(=O)(=O)N4CCOCC4)c3)n2)cc1	-7	-6	-4	2	98*	14	-3	0
CCN(CC)S(=O)(=O)c1ccc(C(=O)NN(C)C2=NS(=O)(=O)c3ccccc32)cc1	16	-2	0	·	36*	1	2	-11
